Only some compounds are listed: those with a hit (about 2.6% of all), similar ones and a draw of the others.
SENP6 block – blocks the human protease SENP6; Q9GZR1; Recombinant SENP6 catalytic domain, aminoluciferin luminescence; inhibition, % at 10 µM; 330,000 tested, 1.8% active; AID 2599;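 active means inhibition above about 50% at the single tested dose, limit read from the data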
SENP8 block-1 – blocks the human protease SENP8 | Q96LD8 | purified SENP8, Z-RLRGG-aminoluciferin cleavage, luminescence | inhibition, % at 10 µM | 330,000 tested, 1.2% active; in the data active means inhibition above about 50%
Target sequence (Q96LD8 whole entry, looked up): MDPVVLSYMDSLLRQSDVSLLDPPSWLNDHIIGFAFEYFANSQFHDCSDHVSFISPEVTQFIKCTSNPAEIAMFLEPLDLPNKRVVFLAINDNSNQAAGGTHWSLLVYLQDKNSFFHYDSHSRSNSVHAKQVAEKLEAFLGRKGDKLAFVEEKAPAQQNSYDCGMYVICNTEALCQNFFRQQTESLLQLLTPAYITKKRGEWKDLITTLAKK
SENP7 inh – SENP7 protease inhibition; recombinant SENP7, Z-RLRGG-aminoluciferin luminescence, 40 min; inhibition, % at 5 µM; 330,000 tested, 1.5% active; AID 434973;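 active means inhibition above about 50% at the single test dose, limit read from the data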
UCH37 inh – blocks the human deubiquitinase UCH37. Q9Y5K5. purified proteasome/UCH37, Ub-AMC cleavage fluorescence. inhibition, % (no concentration beside the values). 330,000 tested, 0.33% active. AID 588478;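 active means mean inhibition over replicate wells above about 20%, limit read from the data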
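Schedule: 30 min plus 25 min, room temperature / Material: human UCH37 within purified proteasomes / Technique: AMC fluorescence intensity at 355/460 nm / Buffer or medium: pH 7.4 Tris-HCl (50 mM) with ovalbumin, ATP-MgCl2, DTT / Controls: wells without proteasome as full block, compound-free enzyme plus substrate as uninhibited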
SENP8 block-2 – SENP8 (human) protease inhibition; Q96LD8; recombinant SENP8, Nedd8 substrate fluorescence; inhibition, % at 20 µM; 360,000 tested, 0.64% active; in the data active means inhibition mostly above about 40%, no sharp cut-off; inactive means mostly below about 27%
SENP1 FRET inh – inhibitors of human SENP1 SUMO protease catalytic domain. recombinant SENP1 catalytic domain, CyPet-SUMO1-YPet FRET cleavage. inhibition, % at 10 µM. 360,000 tested, 0.21% active;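 active means inhibition at least 30% at 10 µM, raw YFP signal under a set limit, fluorescence ratio 0.5 to 1.5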
Target sequence (Q9P0U3 419-644 limits assumed): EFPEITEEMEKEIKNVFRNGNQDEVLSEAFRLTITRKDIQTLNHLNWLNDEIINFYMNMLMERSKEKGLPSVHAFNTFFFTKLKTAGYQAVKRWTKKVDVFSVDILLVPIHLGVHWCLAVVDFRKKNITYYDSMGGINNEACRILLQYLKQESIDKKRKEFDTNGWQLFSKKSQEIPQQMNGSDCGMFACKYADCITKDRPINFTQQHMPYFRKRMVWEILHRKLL
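Compound: 10 µM single point, 0.5% DMSO; Test system: hSENP1 catalytic domain, recombinant; Timing: 50 min reaction at room temperature; Technique: FRET, CFP and YFP emission; Control set: no-enzyme wells low, DMSO-plus-enzyme wells high control.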
SENP8 inh conf – SENP8 (human) inhibition, single concentration confirmation; purified SENP8, Nedd8-AMC/pro-Nedd8 cleavage fluorescence, 30 min; 1,400 tested, 15% active; shares compounds with SENP8 block-2; AID 624319; inhibition, % at 25 µM; in the data active means inhibition mostly above about 39%, no sharp cut-off; inactive means mostly below about 34%
SENP1 inh conf – SENP1 (human) inhibition, single concentration confirmation | shares compounds with SENP1 FRET inh | recombinant SENP1, CyPet-SUMO1-YPet FRET cleavage | inhibition, % at 10 µM | 520 tested, 34% active; in the data active means inhibition mostly above about 35%, no sharp cut-off; inactive means mostly below about 32%
SENP1 kin conf – confirmation of human SENP1 SUMO protease inhibitors, kinetic. inhibition, % at 10 µM. shares compounds with SENP1 FRET inh. recombinant SENP1, CyPet-SUMO1-YPet FRET kinetic cleavage. AID 651690. 520 tested, 26% active; in the data active means inhibition mostly above about 32%, no sharp cut-off; inactive means mostly below about 29%
A number is an active result; - = inactive; . = not tested or not shown.

SMILES | SENP6 block | SENP8 block-1 | SENP7 inh | UCH37 inh | SENP8 block-2 | SENP1 FRET inh | SENP8 inh conf | others
O=C(NN=Cc1sc(=O)n(-c2ccccc2)c1Cl)c1ccncc1 | . | . | . | - | . | . | .
O=C(Nc1ccc(N2CCN(Cc3ccccc3)CC2)cc1)c1cccnc1 | - | - | - | - | 45 | - | -
c1ccc(Sc2ccccn2)cc1 | - | - | - | - | 40 | - | -
CN(C)c1ccc(C=NNC(=O)c2csnn2)cc1 | . | . | . | - | . | . | .
CC1CCC(=NNc2ccc(C(F)(F)F)cc2[N+](=O)[O-])CC1 (stereo not drawn) | - | - | - | - | 43 | - | -
Cc1nc2c(C)cccc2cc1C(=O)NN=Cc1ccc(O)cc1 | . | . | . | - | . | . | .
CCCCCCCC(=O)NN=Cc1ccc([N+](=O)[O-])o1 | . | . | . | - | . | . | .
Cn1c(SCC(=O)Nc2ccc(NC(=O)c3ccccc3F)cc2)nnc1-c1ccncc1 | - | - | - | - | - | - | .
NC(=O)CSc1nc(N)c2c3c(sc2n1)CCCCC3 | - | - | - | - | - | - | .
ClCc1csc(-c2ccc(Cl)cc2)n1 | - | - | - | - | - | - | .
Cc1cc(C)nc(N=C(NC(=O)Nc2ccc(Cl)c(Cl)c2)Nc2cccc(Cl)c2)n1 | . | . | . | - | . | . | .
O=[N+]([O-])c1ccc(N/N=C2\CC3CC=CC23)c([N+](=O)[O-])c1 (stereo not drawn) | - | - | - | . | 40.1 | - | -
Cc1ccc(C(=O)/C=C\C(=O)c2ccc(C)cc2)cc1 | . | . | . | - | - | - | .
COc1cc(C=NNC(=O)CC#N)cc(Br)c1O | . | . | . | - | . | . | .
CCOc1ccc(N(CC(=O)NCc2ccccc2)S(C)(=O)=O)cc1 | - | - | - | - | 48.1 | - | -
O=C(/C=C/CCc1ccc2c(c1)OCO2)N1CCCCC1 | - | - | - | - | 57 | - | -
Cc1cc(O)c(C(C)C)cc1N=Cc1ccccc1O | - | - | - | - | 82.4 | - | -
O=C(NN=Cc1ccco1)c1ccncc1 | . | . | . | - | . | . | .
CC(C)Nc1ccc(C(CC(N)=O)NC(=O)Cc2cccc3ccccc23)cc1[N+](=O)[O-] (stereo not drawn) | - | - | - | - | - | 41 | . | SENP1 inh conf=-;SENP1 kin conf=-
CC(=NNS(=O)(=O)c1ccc(F)cc1)c1ccc(NC(=O)c2ccc(C)o2)cc1 | . | . | . | - | . | . | .
Cc1ccc(-n2[nH]c(C)c(/C=N/Nc3ccc([N+](=O)[O-])cc3[N+](=O)[O-])c2=O)cc1 | - | - | - | . | 79.6 | - | -
Fc1cccc(C=NNc2cc(N3CCOCC3)ncn2)c1 | . | . | . | - | . | . | .
COc1ccc(/C=C/C(=O)NC(=S)Nc2ccc(N3CCN(C(C)=O)CC3)cc2)cc1 | - | - | - | - | 51 | - | -
COc1cc(C=NN(CCO)C2=NS(=O)(=O)c3ccccc32)cc(OC)c1OC | . | . | . | - | . | . | .
CCOc1cccc(/C=N/NC(=O)c2ccc3c(c2)OCCO3)c1O | - | - | - | . | - | - | .
SMILES | SENP6 block | SENP8 block-1 | SENP7 inh | UCH37 inh | SENP8 block-2 | SENP1 FRET inh | SENP8 inh conf | others
COc1cc(-c2cc(=O)c3c(O)cc(O)cc3o2)ccc1O | - | - | - | - | 55.7 | - | -
CCOC(=O)c1c(NC(=O)CN2CCN(c3cccc(Cl)c3)CC2)sc(C)c1C | . | . | . | - | - | - | .
CN(C)CCSc1nnc2sc3ccccc3n12 | - | - | - | - | - | - | .
Cc1cc(Br)ccc1-n1[nH]c(C)c(C=Nc2cccc3nsnc23)c1=O | - | - | - | - | 54 | 40 | - | SENP1 inh conf=-;SENP1 kin conf=-
O=C1CN(c2ccc(Cl)cc2)C(=O)CN1NC(=S)Nc1ccc(Cl)cc1 | - | - | - | - | 43 | - | -
CC1(C)SC(=S)N(/N=C/c2ccccc2)C1N(O)C(=O)Nc1ccc([N+](=O)[O-])cc1 (stereo not drawn) | - | - | - | . | 44 | - | -
O=C(/C=C1\NC2(CCCC2)Cc2ccccc21)C(=O)NN=Cc1ccccc1O | . | . | . | - | . | . | .
CC(C)(C)C(=O)NCCCc1nc2ccccc2n1CCCOc1ccc(Cl)cc1 | - | - | - | - | 41.1 | - | -
